The text below walks through data of the EternaBench riboswitch data.

In this series the test system is MS2 coat protein. The experiment in a line: apparent Kd, MS2 coat protein; higher = weaker binding; RNA-MaP array; FMN 200 µM where present. Summed up:
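Each design was made on Illumina sequencing-chip clusters by stalled E. coli RNA polymerase and titrated with SNAP-549-labelled MS2 coat protein from 0.7 or 1.5 nM, doubling to 3 µM, in the absence and then the presence of constant ligand. The buffer was 100 mM Tris-HCl pH 7.5, 80 mM KCl, 4 mM MgCl2, BSA, DTT, yeast tRNA and Tween-20. The apparent Kd is the median of filtered per-cluster fits of binding curves, with green signal normalised to red-channel RNA signal and control-cluster median Fmax.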

Setting [1] is: designed as: ON switch for flavin mononucleotide, no ligand.
Setting [2] is: ligand present: flavin mononucleotide, designed as: ON switch for flavin mononucleotide.
Where [3] appears, read: designed as: OFF switch for flavin mononucleotide, no ligand.
Setting [4] is: ligand present: flavin mononucleotide, designed as: OFF switch for flavin mononucleotide.

On to “UGGAAAUGCGAGAAGGACAUGAGGAUCACCCAUGUAGGAUAUCGACCUAGGUGCAGAUCGUUAUAGGAUCUCUUCGCUUGUAGG”, for which the “apparent Kd” value under setting [1] was determined as 16.5 nM and the “apparent Kd” value under setting [2] turned out to be 7.08 nM.
As for “UCACGGGAUUGAGGAUAUAUAUUUAUUAUUUUAAUAGAAGGCAAAGAGUUAGUUUUUUCACUAUACAUGAGGAUCACCCAUGUU”, the “apparent Kd” value runs as follows: under setting [3], 33.4 nM; under setting [4], 30.5 nM.
As for “UGCACAUGAGGAUCACCCAUGUAUUGUUCGGUUAAUAGAAGUGAGGAUAUGCAUAAAAUAAGGUAGCAGAAGGCACAGGAUUCA”, the “apparent Kd” value under setting [1] was 23.9 nM and the “apparent Kd” value under setting [2] was 25.4 nM.
“AAGAAGUUAGGAUAUGCUGCUCGUCACAAAAGUGAUGAGUAGCAGAAGGAACAUGAGGAUCACCCAUGUAAAGA”: the “apparent Kd” value by setting is: under setting [3], 32.3 nM; under setting [4], 22.9 nM.
Turning to “UGGAUCAUCGGAGGAUAUCAUGUAGAUACAUGAGGAUCACCCAUGUCGAUGGAGACAUCGGAGAUUGAGAAGGCCGAUGAUCCU”, the “apparent Kd” value by setting is: under setting [1], 543 nM; under setting [2], 30.9 nM.
For “UAUAGUGGCGUAGGAUAUCUGCGUACAUGAGGAUCACCCAUGUCUCCCAGCAGCUGAUCUGGGACAGAGAAGGGCGACCGCAUA” the same measures were 157 nM and 63.6 nM.
Take “UACUGGAUUGUAGACGCGUUGCGACGAGAAGGUACACAUGAGGAUCACCCAUGUCGAGUGGGAGGUAAGGAUAUUGGAUGGCGU”: the “apparent Kd” value came to 293 nM under setting [1] and 211 nM under setting [2].
For the sequence “CGCUACGUUUCGUAGCAGUGUCAUCGAGAAGGCCCUGACAUGAGGAUCACCCAUGUUGUUACAUGGGAGGAUAUCGAUGAUACC”, the “apparent Kd” value runs as follows: under setting [1], 12.2 nM; under setting [2], 5.25 nM.
“AAGUCGUGAGGAUAUACAUGCAUAUACAUUUAUGUAAAACUACAUGAGGAUCACCCAUGUAGAAGGCACGAAUA”: the “apparent Kd” value stood at 17.6 nM under setting [3] and 16.1 nM under setting [4].
With “GAGGUAUAAGGAUAUACAUAGAUACAGACACAUGUUCAAGUACAUGAGGAUCACCCAUGUAGAAGGUAUAUAUC”, the “apparent Kd” value amounted to 33.6 nM under setting [3] and 30.6 nM under setting [4].
Turning to “GGUUGUAAUGUCAGCGAGUGUUAGAGAAGGUACAUGAGGAUCACCCAUGUACGUGAUCUUGCGAGUAAGGAUAUCUGUUAUUCA”, the “apparent Kd” value under setting [3] is 5.2 nM and the “apparent Kd” value under setting [4] was determined as 5.5 nM.
With “UAAAUUUUAUGAUAUUAUGACAUUAGAAGGCUAUACAUGUUGAUACAUGAGGAUCACCCAUGUAUAGAGGAUAUAGACAAUUAU”, the “apparent Kd” value runs as follows: under setting [3], 44.1 nM; under setting [4], 100 nM.
Consider “GUAGCAUACCGAGGAUAUUCUUACCGGAAACGGACAUGAGGAUCACCCAUGUGGCGAAAGCCUUUGGAGAAGGCGGAAUGCUAC”, for which the “apparent Kd” value stood at 12.4 nM under setting [1] and 12.4 nM under setting [2].
For “AGGCCGCUACGCCGGCUUCACGCACAGGAUAUGCAGUUACAUGAGGAUCACCCAUGUGGCCAUGUGCAGAAGGGUGGUUCGUUA”, the “apparent Kd” value under setting [1] is 109 nM and the “apparent Kd” value under setting [2] stood at 24.5 nM.
Take “CAGAAGUCAGGAUAUCCAUGGCGGCACUUGCGUGGUGGCGUGGAGAAGGGACAUGAGGAUCACCCAUGUAAAGG”: the “apparent Kd” value under setting [3] was determined as 171 nM and the “apparent Kd” value under setting [4] is 237 nM.
For “ACUAUACGAGGAUAUACUGUCAGGCCUCAGACAUAAAUAAGACAUGAGGAUCACCCAUGUAGAAGGCGUUUACU” the same measures were 31.3 nM and 48 nM.
As to “UUCAUGUGAGGAUAUAGUACUUCUUCUAUUAUUAUUGAGUACUAGAAGGCACAUGAGGAUCACCCAUGUAGUAC”, the “apparent Kd” value under setting [3] came out at 58 nM and the “apparent Kd” value under setting [4] was 20.9 nM.
For “GUCCUUUCUGAGGAUAUUAUCUGGUUCGAUUGAUAAGAAGGCAGUACAUGAGGAUCACCCAUGUGGGUCGUUUG” the same measures were 37.3 nM and 244 nM.
With “AGUAAGAUGCAGAAGGUGUUAGCUAGAGCUACGACAUGAGGAUCACCCAUGUACUAGAAACAGUACAAGGAUAUGCAUCUUACU”, the “apparent Kd” value is, setting by setting: under setting [1], 18.4 nM; under setting [2], 6.43 nM.
In the case of “GUACCUUAUGAGAAGGCGGUCAUGAAACAUGAUCGAGGAUAUCAUGUAAACAUGAGGAUCACCCAUGUAUGGGUAUUAUGGUAG”, the “apparent Kd” value by setting is: under setting [1], 70.2 nM; under setting [2], 13.8 nM.
On to “ACGCUUUGGGAGAAGGUACGUUAAUUAUUUUCCACAUGAGGAUCACCCAUGUAAGGAUAUCCCGGCGUGAAAUAGGCUACAGCA”, for which the “apparent Kd” value turned out to be 6.71 nM under setting [3] and 8.08 nM under setting [4].
In the case of “AGUAAGAUGCAGAAGGUGUCAGCGAGAGCUACGACAUGAGGAUCACCCAUGUACUAGUGAGAGUACGAGGAUAUGCAUCUUACA”, the “apparent Kd” value was 37.3 nM under setting [1] and 13.9 nM under setting [2].
For the sequence “GUAGAGUAGUGAGGAUAUACGAGUACGAUAGUACGGCGAUCCAAUAAUACAUGAGGAUCACCCAUGUAGAAGGCACUUCUCUAC”, the “apparent Kd” value under setting [3] stood at 8.53 nM and the “apparent Kd” value under setting [4] was 98.7 nM.
Consider “CCGGAUACGGGUAGCCUGACAUGAGGAUCACCCAUGUAAUACGAGGAUAUGGAUCCUAAUUGGAUCCAGAAGGUGUCAGGCUAC”, for which the “apparent Kd” value is, setting by setting: under setting [1], 1310 nM; under setting [2], 734 nM.
Take “GUUACACAUGAGGAUCACCCAUGUAAGGAUAUGCUGCGGUCGCGAAAACGUGACUGCAGCAGAAGGUACACAUG”: the “apparent Kd” value is, setting by setting: under setting [3], 119 nM; under setting [4], 121 nM.
For the sequence “GCUGCAUAGGCAGGAUAUACAAUAAUUCGAAUAAAAUAUAACGAAUUAACAUGAGGAUCACCCAUGUAGAAGGGCCUGUGCAGU”, the “apparent Kd” value reads like this: under setting [3], 6.32 nM; under setting [4], 10.4 nM.
As to “UGUUUUCAUGUAGGAUAUGCUUGUCGUAGAUACGCAGAAGGACAUGAGGAUCACCCAUGUUAAUGCGACAGAUUUUAGUUUCUU”, the “apparent Kd” value stood at 19.6 nM under setting [3] and 62 nM under setting [4].
“AAAGGAUCAGGAUAUGCGUGGAAAAAGUGUAUUCAAAAAAAACAUGAGGAUCACCCAUGUAGAAGGGAUCCAAA”: the “apparent Kd” value stood at 182 nM under setting [3] and 657 nM under setting [4].
For “GUCAGCUCGUGAGGAUAUACAACACUGCUUCGGCAGUGUAUUAAGAUAACAUGAGGAUCACCCAUGUAGAAGGCACGAGCUGAU” the same measures were 5.58 nM and 8.48 nM.
As for “GCAAUAGCAUGAGGAUAUGUUGGAGUUUAGACAGCAGAAGGCAUGUCAUAAGACAUGAGGAUCACCCAUGUAAUUACAAUAGCA”, the “apparent Kd” value under setting [1] turned out to be 32.7 nM and the “apparent Kd” value under setting [2] worked out at 12.1 nM.
On to “GGAGACCUCACAGGAUAUGCUGGACUUUGUCCAGCAGAAGGGUGAAAACAUGAGGAUCACCCAUGUAUGGUCUCCAAAUUUAAC”, for which the “apparent Kd” value by setting is: under setting [1], 182 nM; under setting [2], 13.6 nM.
“UGUUGUAUUACAGGAUAUCUAGUAUUUUUAUUAAGAGAAGGGUAUUCACAUGAGGAUCACCCAUGUAUAUACGAGGAAGUUGUG”: the “apparent Kd” value under setting [1] is 42.4 nM and the “apparent Kd” value under setting [2] stood at 42.4 nM.
With “UACGCCUAGGAGAAGGGCCCACUAUAGGGUAAAUGCUGUUCUCACAUGAGGAUCACCCAUGUGCGGCAGGAUAUCCACGCGUAC”, the “apparent Kd” value is, setting by setting: under setting [3], 8.25 nM; under setting [4], 39 nM.
Take “GGGCCCGGUGUGAGGAUAUUGGGUCUGAAAGGGCUCGAGAAGGCACAUGAGGAUCACCCAUGUAAGCCGGGCCC”: the “apparent Kd” value worked out at 16.7 nM under setting [3] and 13.7 nM under setting [4].
As to “UGACUGAUAUAGAAGGGUAUGUGGGAAUUACAUGAGGAUCACCCAUGUUUUAUAGGAUAUGUAUAUAGAAUUUAAUCAAGUUUA”, the “apparent Kd” value stood at 40.5 nM under setting [3] and 37.1 nM under setting [4].
For “GGGCUGUCAGGAUAUUUUGGGCCCGGGUAAACCCGGGCCCGGGAGAAGGGACAUGAGGAUCACCCAUGUGGCCC” the same measures were 34.7 nM and 37.3 nM.
For the sequence “AGUUAAUAUCGAGGAUAUCUCAUGAAUACAUGAGGAUCACCCAUGUGAAUGGGAGAAGGCGAUAUUAACAGCAUGUUACAUGCA”, the “apparent Kd” value came out at 12.6 nM under setting [1] and 6.52 nM under setting [2].
For “GCCCGGGCAGGAUAUGCCCGGGCGCACAUGAGGAUCACCCAUGUGGCCCUGUGCCGUCCGGCAGAAGGGCCCGGGC”, the “apparent Kd” value runs as follows: under setting [3], 90.1 nM; under setting [4], 87.4 nM.
In the case of “CUGUCGAUAUCAGGAUAUCGAUUAACUACAUGAGGAUCACCCAUGUUGACAUGGAAUAUAACUUGCGAGAAGGGAUAACGAUAG”, the “apparent Kd” value reads like this: under setting [1], 23.4 nM; under setting [2], 13.8 nM.
Turning to “UCAGGUGGAGGAUAUACAGCUCGAUCCUGUAAUAAAACGGCACAUGAGGAUCACCCAUGUAGAAGGCCACAAUA”, the “apparent Kd” value by setting is: under setting [3], 25.7 nM; under setting [4], 126 nM.
With “GUCUGGCUAGGAUAUACAGUGUCCACAAGUUAGUUACCCUAACAUGAGGAUCACCCAUGUAGAAGGAGUGAGAA”, the “apparent Kd” value under setting [3] is 72.9 nM and the “apparent Kd” value under setting [4] stood at 308 nM.
For “GUAAUAAAGAUCCAAUUAUACAACAUGAGGAUCACCCAUGUGCAGGAUAUCGUGUGUUUUUUAUUCGAGAAGGGCAAAUUCAUU” the same measures were 51.9 nM and 146 nM.
On to “CCUGAGUGUCUAGGAUAUGCAUACCCGAGCUUUGCAGAAGGAGACAUGAGGAUCACCCAUGUGGACUUGGCAGGUCUCGCACCA”, for which the “apparent Kd” value reads like this: under setting [3], 5.91 nM; under setting [4], 7.59 nM.
For “AUGCUUCACACAGGAUAUUACAACAUGAGGAUCACCCAUGUACAUGACAUGACGAUCACGCAUGUUAAGAAGGGUGUGAAGCAU” the same measures were 587 nM and 449 nM.
As to “GCGAAUCAGUGAGGAUAUACAUAAUUUAUACCUGUAGAAGGCACAAACCUCAAGACAUGAGGAUCACCCAUGUGACAUAUCGCU”, the “apparent Kd” value is, setting by setting: under setting [3], 43.3 nM; under setting [4], 66.8 nM.
As for “AGCUAGUCAGGAUAUACGAACACGUCAAAAGACUUGAAGGGACAUGAGGAUCACCCAUGUAGAAGGGACUAGCA”, the “apparent Kd” value under setting [3] came out at 35.1 nM and the “apparent Kd” value under setting [4] came out at 123 nM.
For “GGAGAACAUGAGGAUCACCCAUGUGAGCGGUAGCUAGGAUAUGCGGGAAGGAAGAGAGAAGCAGAAGGAGUCGGUA”, the “apparent Kd” value runs as follows: under setting [1], 36.1 nM; under setting [2], 22.9 nM.
On to “GUCGUGCGGCUUUGCUGUACGAGUACAUGAGGAUCACCCAUGUAGGAUAUGGUUCGUUUUGCGUGCUAGAAGGGCGUGCGUUGU”, for which the “apparent Kd” value stood at 25.7 nM under setting [3] and 21.3 nM under setting [4].

The apparent Kd is a dissociation constant that holds for the conditions of the assay.
